Ends that are not written are not given here.
Legend:
[1] = tested on: S. aureus Mu50; test: Antibacterial assay, S. aureus clinical strain Mu50; assay type: cell-based, Staphylococcus aureus; conditions: broth microdilution, TSB
How it was run: (§1)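 Log-phase cultures (OD600 ≈ 0.5) grown in tryptic soy broth were diluted to 0.001 OD and added to serially diluted test compound. Peptide stocks were freshly made in autoclaved water and quantitated by UV. Plates were incubated at 37 °C for 18–20 h and read at 630 nm for growth.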

[2] = tested on: S. aureus USA200; test: Antibacterial assay, S. aureus clinical strain USA200; assay type: cell-based, Staphylococcus aureus; conditions: broth microdilution, TSB
How it was run: as §1

[3] = tested on: S. aureus USA400; test: Antibacterial assay, S. aureus clinical strain USA400; assay type: cell-based, Staphylococcus aureus; conditions: broth microdilution, TSB
How it was run: as §1

[4] = tested on: Pseudomonas aeruginosa E411‐17; test: Broth microdilution MIC, P. aeruginosa E411-17; assay type: cell-based; conditions: TSB, 37 °C, 18–20 h
How it was run: as §1

[5] = tested on: Staphylococcus aureus USA300 LAC; test: Broth microdilution MIC, S. aureus USA300 LAC; assay type: cell-based; conditions: for MIC, S. aureus clinical strain USA300: Table 5, broth microdilution; for Antibacterial minimal inhibitory concentration, Staphylococcus aureus USA300 LAC: broth microdilution, 37 °C, 18–20 h, read at 630 nm
How it was run: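 Broth microdilution was run in tryptic soy broth. Log-phase USA300 LAC (OD600 ≈ 0.5) was diluted to 0.001 OD over serially diluted test compound, incubated 18–20 h at 37 °C and read at 630 nm. For medium effects the broth was adjusted to pH 5.5, 6.8, 7.4 or 8.0, brought to 100 mM NaCl, or supplemented with 1, 5 or 10% human serum.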

[6] = tested on: Staphylococcus epidermidis 1457; test: Broth microdilution MIC, S. epidermidis 1457; assay type: cell-based; conditions: TSB, 37 °C, 18–20 h
How it was run: as §1

[7] = tested on: Escherichia coli E423‐17; test: Broth microdilution MIC, E. coli E423-17; assay type: cell-based; conditions: TSB, 37 °C, 18–20 h
How it was run: as §1

[8] = tested on: S. aureus Newman; test: Antibacterial assay, S. aureus clinical strain Newman; assay type: cell-based, Staphylococcus aureus; conditions: broth microdilution, TSB
How it was run: as §1

[9] = tested on: Acinetobacter baumannii B28‐16; test: Broth microdilution MIC, A. baumannii B28-16; assay type: cell-based; conditions: TSB, 37 °C, 18–20 h
How it was run: as §1

[10] = tested on: Klebsiella pneumoniae E406‐17; test: Broth microdilution MIC, K. pneumoniae E406-17; assay type: cell-based; conditions: TSB, 37 °C, 18–20 h
How it was run: as §1

[11] = tested on: Nafcillin‐resistant S. aureus USA300; test: Antibacterial assay, nafcillin-resistant S. aureus USA300; assay type: cell-based, Staphylococcus aureus; conditions: broth microdilution, TSB
How it was run: as §1

Compound | MIC, S. aureus clinical strain Mu 50 [1] | MIC, S. aureus clinical strain USA200 [2] | MIC, S. aureus clinical strain USA400 [3] | Antibacterial minimal inhibitory concentration, Pseudomonas aeruginosa E411‐17 [4] | MIC, S. aureus clinical strain USA300 ([5]; TSB) | Antibacterial minimal inhibitory concentration, Staphylococcus aureus USA300 LAC ([5]; TSB) | Antibacterial minimal inhibitory concentration, Staphylococcus epidermidis 1457 [6] | Antibacterial minimal inhibitory concentration, Escherichia coli E423‐17 [7] | MIC, S. aureus clinical strain Newman [8] | Antibacterial minimal inhibitory concentration, Acinetobacter baumannii B28‐16 [9] | Antibacterial minimal inhibitory concentration, Klebsiella pneumoniae E406‐17 [10] | MIC against S. aureus USA300, pH 5.5 ([5]; TSB adjusted to pH 5.5) | MIC against S. aureus USA300, pH 6.8 ([5]; TSB adjusted to pH 6.8) | MIC against S. aureus USA300, pH 8 ([5]; TSB adjusted to pH 8.0) | MIC against S. aureus USA300, 100 mM NaCl ([5]; TSB with 100 mM NaCl added) | MIC against S. aureus USA300, 1% serum ([5]; TSB with 1% human serum) | MIC against S. aureus USA300, 5% serum ([5]; TSB with 5% human serum) | MIC against S. aureus USA300, 10% serum ([5]; TSB with 10% human serum) | MIC against S. aureus USA300, pH 7.4 ([5]; TSB, pH 7.4 (normal condition)) | MIC, Nafcillin‐resistant USA300 [11]
CC[C@H](C)[C@H](NC(=O)[C@H](CCCNC(=N)N)NC(=O)[C@H](C)NC(=O)[C@@H](NC(=O)[C@H](CO)NC(=O)[C@@H](NC(=O)[C@@H](NC(=O)[C@H](CCC(N)=O)NC(=O)[C@H](CO)NC(=O)[C@@H](NC(=O)[C@@H](N)Cc1ccccc1)[C@@H](C)CC)[C@@H](C)CC)[C@@H](C)CC)[C@@H](C)O)C(N)=O [YZ103] | >32 µM | >32 µM | >32 µM | >16 µM | >32 µM | >16 µM | >16 µM | >16 µM | >32 µM | >16 µM | >16 µM |  |  |  |  |  |  |  |  | 
FLSQILSTLRILL-NH2 [YZ105] | 2 µM | 1 µM | 1 µM | >16 µM | 1 µM | 1 µM | 1 µM | >16 µM | 2 µM | >16 µM | >16 µM | 4–8 μM | 2 μM | <0.5 μM | 2 µM | 2 µM | 8 µM | 8 to 16 µM | 1–2 μM | 2 µM
FLSKILSTLRILL-NH2 [YZ106] |  |  |  | >16 µM |  | 2 µM | 1 to 2 µM | 8 to 16 µM |  | 8 µM | >16 µM |  |  |  |  |  |  |  |  | 
CC[C@H](C)[C@H](NC(=O)[C@H](CCCNC(=N)N)NC(=O)[C@H](C)NC(=O)[C@@H](NC(=O)[C@H](CO)NC(=O)[C@@H](NC(=O)[C@@H](NC(=O)[C@H](CCC(N)=O)NC(=O)[C@H](CO)NC(=O)[C@@H](NC(=O)[C@@H](N)Cc1ccccc1)[C@@H](C)CC)[C@@H](C)CC)[C@@H](C)CC)[C@@H](C)O)C(=O)N[C@@H](CC(C)C)C(=O)N[C@@H](CC(C)C)C(N)=O [YZ104] |  |  |  | >16 µM |  | >16 µM | >16 µM | >16 µM |  | >16 µM | >16 µM |  |  |  |  |  |  |  |  | 

Reference: publication PMC9564113 (Peptide Science (Hoboken, N.j.), 2022)
